Screening data from PubChem BioAssay.
Rows were chosen to be rich in hits. Some 3.9% of all compounds tested hit in one or more screens of this group.
TMEM16A inh: mouse TMEM16A channel inhibition, primary screen; Q8BHY3; HEK293 TMEM16A/YFP iodide influx fluorescence, ionomycin; normalized B-score (activity score, 25-100; higher = stronger inhibition) at 10 µM; 310,000 tested, 1.2% active; AID 588511;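 active = ratio plate-corrected score three or more library SD toward inhibition, starting fluorescence score within five deviations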;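 note: score derived from kinetic fluorescence span divided by baseline fluorescence per well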
Target sequence (Q8BHY3 whole entry, looked up): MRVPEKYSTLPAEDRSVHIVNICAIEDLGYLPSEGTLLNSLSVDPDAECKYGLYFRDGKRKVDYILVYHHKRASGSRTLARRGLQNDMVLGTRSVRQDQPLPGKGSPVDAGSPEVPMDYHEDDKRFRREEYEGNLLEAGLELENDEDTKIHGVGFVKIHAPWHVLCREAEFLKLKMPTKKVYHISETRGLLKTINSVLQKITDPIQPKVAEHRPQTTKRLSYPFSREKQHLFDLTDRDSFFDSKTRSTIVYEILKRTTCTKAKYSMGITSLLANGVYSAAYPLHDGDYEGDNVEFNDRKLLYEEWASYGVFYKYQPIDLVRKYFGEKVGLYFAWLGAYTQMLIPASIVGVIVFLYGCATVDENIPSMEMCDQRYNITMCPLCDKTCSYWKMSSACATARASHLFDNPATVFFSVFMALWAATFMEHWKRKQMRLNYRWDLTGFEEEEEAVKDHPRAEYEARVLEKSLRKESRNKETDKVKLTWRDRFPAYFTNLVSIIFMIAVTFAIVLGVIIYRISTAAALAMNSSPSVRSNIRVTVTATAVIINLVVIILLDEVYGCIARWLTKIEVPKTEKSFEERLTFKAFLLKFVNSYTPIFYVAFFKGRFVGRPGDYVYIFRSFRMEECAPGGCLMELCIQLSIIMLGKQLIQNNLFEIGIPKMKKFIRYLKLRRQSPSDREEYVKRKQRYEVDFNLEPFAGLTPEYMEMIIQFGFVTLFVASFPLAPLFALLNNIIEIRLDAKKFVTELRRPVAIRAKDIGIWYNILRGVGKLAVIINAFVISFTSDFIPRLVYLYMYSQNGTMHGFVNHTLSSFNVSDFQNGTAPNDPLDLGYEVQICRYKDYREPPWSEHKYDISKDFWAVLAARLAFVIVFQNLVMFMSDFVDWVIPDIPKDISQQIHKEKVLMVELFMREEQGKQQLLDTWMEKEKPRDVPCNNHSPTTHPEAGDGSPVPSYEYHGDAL
TAAR1 agonist: agonists of human TAAR1; CHO RD-HGA16 TAAR1, Fluo-8 calcium fluorescence; vehicle wells 0%, saturating PEA agonist 100%; activation, % at 3 µM; 360,000 tested, 0.99% active; AID 624467;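 active = activation above the mean activation of all test compounds in the run plus 3 SD, cut at about 38% in these data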
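Test system: RD-HGA16 (CHO) cells co-expressing Gα16 and hTAAR1 | Doses: Single dose, 3 µM | Schedule: 17-24 h seeding, 75 min 37 °C dye, 30 min RT | Evaluation: % activation from peak over basal fluorescence ratio, DMSO-to-PEA scaled | Technique: Kinetic Fluo-8 calcium fluorescence | Benchmarks: Low control DMSO, high control PEA (EC100)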
TAAR1 antagonist: human TAAR1 antagonism; CHO RD-HGA16 TAAR1, Fluo-8 calcium fluorescence, antagonist; inhibition, % at 3 µM; 360,000 tested, 1.5% active;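 active = inhibition above a per-plate cutoff, the mean inhibition of test compounds on that plate plus 3 SD, cut at about 49% in these data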
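test system = CHO RD-HGA16 cells bearing hTAAR1 | replication = singlicate | controls = DMSO-only wells and EC80 β-PEA-stimulated wells | reagent = EC80 β-phenethylamine stimulus | read-out basis = percent inhibition of PEA-evoked calcium signal, max/basal emission ratio | schedule = seeding 17-24 h prior, 75-min 37 °C, 30-min RT dye loading | signal = kinetic Fluo-8 calcium fluorescence measurement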
TMEM16A act: activators or potentiators of mouse TMEM16A chloride channel. Q8BHY3. 340,000 tested, 0.3% active. B-score at 10 µM. HEK293 TMEM16A/YFP-H148Q/I152L, iodide quench fluorescence; hits give low values;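 active = fluorescence-ratio B-score plate-corrected deviation score at least 3 library SD below zero, with starting fluorescence score within 5 deviations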;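 note: channel opened by trigger with iodide after compound preincubation; score built on the fluorescence ratio of max minus min over baseline; more negative score means more quench and so TMEM16A activation or potentiation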
CRFBP-R2 block: CRF-BP/CRF-R2 complex antagonism. HEK293 CRF-R2/CRF-BP, CRF-induced calcium fluorescence. inhibition, % at 11.8 µM. 350,000 tested, 0.59% active;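 active = inhibition of the ligand-induced calcium signal above about 50% at the single tested concentration, limit read from the data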
CRFBP-R2 agonist: agonists of human CRF-binding protein/CRF-R2 receptor complex. HEK293 CRF-R2/CRF-BP, calcium dye fluorescence (FLIPR); percent of saturating CRF peptide response. activation, % at 13.2 µM. 350,000 tested, 0.46% active;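 active = activation of at least 50%, plus an integration ratio under a set limit after plate pattern correction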
Of the large screens only hits and unclear results are named; the others gave an inactive call.

CC(Cl)=CCn1c(NCCc2ccccc2)nc2c1c(=O)n(C)c(=O)n2C	none (no result: TMEM16A inh, TMEM16A act, CRFBP-R2 block, CRFBP-R2 agonist)
CCOC(=O)c1ccc(NS(=O)(=O)c2ccc(Cl)nc2)cc1	none (no result: TAAR1 agonist, TAAR1 antagonist, TMEM16A act, CRFBP-R2 block, CRFBP-R2 agonist)
COc1cc(/C=C(/C#N)c2nc3ccccc3[nH]2)ccc1OCc1ccc(C(=O)O)o1	none
COc1ccc(OC)c(C(=O)NC(CC(N)=O)c2ccc(NCCN3CCCCC3)c([N+](=O)[O-])c2)c1 (configuration not stated)	none
C[C@H](NC(=O)c1nc[nH]c1C(=O)N(C)CCO)c1ccccc1	none (no result: TMEM16A inh, TMEM16A act, CRFBP-R2 block, CRFBP-R2 agonist)
N/C(=N\OC(=O)c1cc(Cl)ccc1Cl)c1ccncc1	TMEM16A act -10
Cc1cccc(NC(=O)c2cn(-c3ccccc3)nc2-c2ccccc2)c1	none
Cc1cc(C)c(OCCN2CCOCC2)c(Cl)c1	none
C=CC[C@@H](CC(=O)N(CCO)Cc1ccccc1)C(=O)N[C@H](COC(=O)[C@@H](CC=C)Cc1ccc(F)cc1)Cc1c[nH]c2ccccc12	TAAR1 antagonist 59 (no result: TMEM16A inh)
COc1cc2c(cc1NC(=O)CN1C(=O)NC3(CCc4ccccc43)C1=O)oc1ccccc12 (configuration not stated)	TAAR1 antagonist 50
NC(=O)c1cccc(-c2coc3c(C(=O)NCc4cccnc4)cccc23)c1	none (no result: TMEM16A inh, TMEM16A act, CRFBP-R2 block, CRFBP-R2 agonist)
O=C(NCc1nnc(SCC(=O)N2CCCC2)o1)c1ccccc1F	none
CCOC(=O)C1CCC/C1=N\NC(=O)CN(c1cc(OC)ccc1OC)S(=O)(=O)c1ccccc1 (configuration not stated)	none
Cc1cc(=O)oc2cc(OCC(=O)Nc3ccc(N4CCC(C)CC4)cc3)ccc12	none
Clc1ccc(CONc2ncnc3nonc23)c(Cl)c1	TMEM16A inh 100
COc1ccc2cc3cc(C(=O)NCc4cccnc4)oc3nc2c1	none
COc1ccc(S(=O)(=O)Cc2ccc(C(=O)N3CCN(c4cc(Cl)ccc4C)CC3)o2)cc1	TAAR1 antagonist 49
CC(CC(=O)N1CCN(c2cccc(Cl)c2)CC1)S(=O)(=O)c1ccc2c(c1)NC(=O)CO2 (configuration not stated)	TAAR1 antagonist 78.7
O=C(O)Cc1cc(I)c(Oc2ccc(O)c(I)c2)c(I)c1	TMEM16A inh 100 (no result: TAAR1 agonist, TAAR1 antagonist, TMEM16A act, CRFBP-R2 block, CRFBP-R2 agonist)
c1ccc(-n2ncc3c(NCC4CCCO4)ncnc32)cc1 (configuration not stated)	none
COc1ccc(NC(=S)N(CCCN2CCCC2)Cc2cccn2Cc2ccc(Cl)cc2)cc1Cl	TAAR1 agonist 40
CC1CCC(NC(=O)CN2C(=O)c3cccnc3Oc3ccc(Cl)cc32)CC1 (configuration not stated)	none
CCCCCCCCCCOC(=O)Cn1c(COc2ccccc2C)[n+](C)c2ccccc21	TMEM16A inh 100, TMEM16A act -4.7 (no result: TAAR1 agonist, TAAR1 antagonist)
O=C(CN(C(=O)CNC(=O)c1cccs1)c1ccccc1)NC1CCCCC1	none
O=C(Nc1nnc(S(=O)(=O)Nc2ccccc2)s1)c1ccccc1Cl	CRFBP-R2 block 76
Cc1ccc2nc3n(c(=O)c2c1)-c1ccccc1C(=O)NC3Cc1ccc(O)cc1 (configuration not stated)	none (no result: TMEM16A inh, TMEM16A act, CRFBP-R2 block, CRFBP-R2 agonist)
CC1=C2C3OC(=O)C(C)C3CCC2(C)C=C(Cl)C1=O (configuration not stated)	none (no result: TMEM16A inh, TMEM16A act)
N#CC(c1ccc(Cl)cc1)c1ccc2c(C(F)(F)F)cc(C(F)(F)F)nc2n1 (configuration not stated)	TMEM16A inh 100, CRFBP-R2 block 69
CC1(C(=O)Nc2ccc3c(c2)OCO3)CCN1C(=O)CCc1ccc(Cl)cc1Cl (configuration not stated)	none (no result: TMEM16A inh, TMEM16A act, CRFBP-R2 block, CRFBP-R2 agonist)
CC(C)(C)c1ccc(CC(=O)N2CCC2(C)C(=O)Nc2cnc3ccccc3c2)cc1 (configuration not stated)	TAAR1 antagonist 53 (no result: TMEM16A inh, TMEM16A act, CRFBP-R2 block, CRFBP-R2 agonist)
Cc1ccc(S(=O)(=O)Nc2ccccc2-c2ccccc2NS(=O)(=O)c2ccc(C)cc2)cc1	TMEM16A inh 100, TAAR1 antagonist 49
NS(=O)(=O)c1ccc(NC(=O)c2cc(Cl)ccc2Cl)cc1	TMEM16A act -5.5
CC1(C(=O)NS(=O)(=O)c2ccccc2Cl)CCN1C(=O)C/C=C/c1ccccc1 (configuration not stated)	none (no result: TMEM16A inh, TMEM16A act, CRFBP-R2 block, CRFBP-R2 agonist)
CC(C)OC(=O)CSc1nnc(-c2cnccn2)n1C	TMEM16A act -5.8
CCc1cc2c(COC(=O)CCNS(=O)(=O)c3cccc(C(F)(F)F)c3)cc(=O)oc2cc1O	TAAR1 antagonist 53.4 (no result: TMEM16A inh)
O=S1(=O)CCSC[C@@H](CNCc2ccco2)N1	none (no result: TMEM16A inh, TMEM16A act, CRFBP-R2 block, CRFBP-R2 agonist)
CCn1ncc(C(=O)Nc2ccc([N+](=O)[O-])cc2OC)c1C	CRFBP-R2 block 51
Cc1nnc(SCC2=C(C(=O)O)N3C(=O)C(NC(=O)Cn4cnnn4)C3SC2)s1 (configuration not stated)	none
C=CCn1c(Oc2ccccc2)nc2c1c(=O)n(C)c(=O)n2C	CRFBP-R2 agonist 106
COc1ccc(C(CNC(=O)CCNS(=O)(=O)c2ccccc2C(F)(F)F)N2CCOCC2)cc1 (configuration not stated)	none (no result: TMEM16A inh)
COc1ccc(Cc2c(C3CCCCC3)nc3c(C)cc(Br)cn23)c(C)c1	none (no result: TMEM16A inh, TMEM16A act, CRFBP-R2 block, CRFBP-R2 agonist)
Cc1nn(-c2ccccc2)c(Cl)c1/C=N/NC(=O)c1ccccc1NS(=O)(=O)c1cccs1	TMEM16A inh 100
O=C1C2CCC(C2)C1CN1CCOCC1 (configuration not stated)	none (no result: TMEM16A inh)
COc1ccc(S(=O)(=O)Nc2nc3ccccc3nc2NCC2CCCO2)cc1 (configuration not stated)	CRFBP-R2 block 113
COc1cccc(/C(O)=C/c2nc3ccc(C(=O)NCCc4ccc(Cl)cc4)cc3[nH]c2=O)c1	CRFBP-R2 agonist 140 (no result: TMEM16A inh)
CCC1CCCCN1S(=O)(=O)c1ccc(NC(=O)c2nc(S(C)(=O)=O)ncc2Cl)cc1 (configuration not stated)	TAAR1 antagonist 56
O=C(O)[C@H](Cc1ccccc1)Nc1ccc([N+](=O)[O-])cn1	none
N#CC1=C(N)NC(SCC(=O)O)=C(C#N)C12CCCC2	none
CCOC(=O)NNC1CC(=O)N(c2ccc(OC)cc2)C1=O (configuration not stated)	TMEM16A inh 100
Brc1ccc(CN2CCN(Cc3c[nH]c4ccccc34)CC2)cc1	TAAR1 agonist 37.8
COC(=O)C1=C/C=C\CN(C(c2ccccc2)c2ccccc2)/C=C\1C(=O)OC	CRFBP-R2 block 52 (no result: TMEM16A inh, TMEM16A act)
Cc1ccc[n+](-c2nc([O-])sc2C=O)c1	CRFBP-R2 agonist 92
O=C(COC(=O)c1ccc(O)cc1O)Nc1ccc2c(c1)OCCO2	TMEM16A act -27.8 (no result: TMEM16A inh)
O=C(Nc1cccc(S(=O)(=O)NCc2ccco2)c1)c1cc(-c2ccccc2)nc2ccccc12	TAAR1 antagonist 59.0
Cc1ccc2sc(NC(=O)c3cccc(N4C(=O)CCC4=O)c3)nc2c1C	TAAR1 agonist 48
O=C(C1CCCN(S(=O)(=O)c2cccc3cccnc23)C1)N1CCN(c2ccc(F)cc2)CC1 (configuration not stated)	CRFBP-R2 block 79
Cc1ccc(N(Cc2ccc([N+](=O)[O-])cc2)C(=O)c2ccco2)cc1	CRFBP-R2 block 62
